Data: ChEMBL document CHEMBL4229472, “Surface Probing by Fragment-Based Screening and Computational Methods Identifies Ligandable Pockets on the von Hippel-Lindau (VHL) E3 Ubiquitin Ligase” (J Med Chem, 2018)

What was measured:
[1] = biological target: Von Hippel-Lindau disease tumor suppressor/Elongin B/Elongin C (Homo sapiens) (UniProt P40337+Q15370+Q15369); experiment: (§1) Binding affinity to N-terminal His6 tagged VHL (54 to 213 residues)/ELoC (17 to 112 residues)/EloB (1 to 120 residues) (unknown origin) complex expressed in Escherichia coli BL21(DE3) assessed as change in melting temperature at 1 mM by Sypro orange dye based differential scanning fluorimetric analysis
Outline: (§2)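 Thermal shift screen with each fragment tested as a singleton. Unfolding temperature is followed with a fluorescent dye that binds preferentially to unfolded protein. For line 1 the target is VCB alone. For line 3 it is VCB preincubated with HIF-1α peptide (VCBH), which separates binders of the HIF site from binders elsewhere in the complex.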

[2] = biological target: T1, von Hippel-Lindau disease tumor suppressor/Elongin-C/Elongin-B/HIF1A (Homo sapiens) (UniProt Q16665+P40337+Q15370+Q15369); experiment: as §1, with “120 residues)/HIF-1alpha” for “120 residues)”; outline: as §2
[3] = biological target: T1, von Hippel-Lindau disease tumor suppressor/Elongin-C/Elongin-B/HIF1A (Homo sapiens); experiment: Binding affinity to N-terminal His6 tagged VHL (54 to 213 residues)/ELoC (17 to 112 residues)/EloB (1 to 120 residues)/HIF-1alpha (unknown origin) complex expressed in Escherichia coli BL21(DE3) assessed as change in melting temperature at 1 mM in presence of DEALA-Hyp-YIPMDDDFQLRSF by differential scanning fluorimetry
[4] = biological target: Von Hippel-Lindau disease tumor suppressor/Elongin B/Elongin C (Homo sapiens, UniProt P40337); experiment: Binding affinity to N-terminal His6 tagged VHL (54 to 213 residues)/ELoC (17 to 112 residues)/EloB (1 to 120 residues) (unknown origin) complex expressed in Escherichia coli BL21(DE3) assessed as dissociation constant by ITC method

| ΔTm [1] [°C] | ΔTm [2] [°C] | ΔTm [3] [°C] | Kd [4] [mM] | Structure (SMILES) |
| --- | --- | --- | --- | --- |
| > 0.5 | > 0.5 | 0.7 |  | COC(=O)c1cc2occc2[nH]1 |
| > 0.5 | > 0.5 |  | 5 | OCc1ccc(-n2cccc2)cc1 |
| > 0.5 | > 0.5 | 1.2 | 6.7 | O=C1CCSc2ccc(Cl)cc21 |
